Source: ChEMBL document CHEMBL4308922, “Design and Evaluation of Heterobivalent PAR1-PAR2 Ligands as Antagonists of Calcium Mobilization” (ACS Med Chem Lett, 2019)
Active and inactive are the calls of the source. The rule behind the calls is not given here.

Legend:
[1] = molecular target: Proteinase-activated receptor 2 (Homo sapiens) (UniProt P55085); test: (§1) Antagonist activity at PAR2 in human EAhy926 cells assessed as inhibition of SLIGKV-NH2-induced intracellular calcium mobilization preincubated for 15 mins followed by SLIGKV-NH2 addition by Fluo-4-AM dye based fluorescence assay; format: functional, cell-based
Procedure, shortened: (§2)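 Confluent adherent cells (~48 h growth in 96-well plates) loaded with Fluo-4/AM calcium dye; antagonist added before PAR2 agonist SLIGKV-NH2 at 5 μM. IC50 from four-variable nonlinear regression of concentration–response data, N = 3 on one plate, SEM error bars.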

[2] = molecular target: T1, Proteinase-activated receptor 1 (Homo sapiens) (UniProt P25116); test: (§3) Antagonist activity at PAR1 in human EAhy926 cells assessed as inhibition of TFLLRN-NH2-induced intracellular calcium mobilization preincubated for 15 mins followed by TFLLRN-NH2 addition by Fluo-4-AM dye based fluorescence assay; format: functional, cell-based
T1 sequence (whole entry): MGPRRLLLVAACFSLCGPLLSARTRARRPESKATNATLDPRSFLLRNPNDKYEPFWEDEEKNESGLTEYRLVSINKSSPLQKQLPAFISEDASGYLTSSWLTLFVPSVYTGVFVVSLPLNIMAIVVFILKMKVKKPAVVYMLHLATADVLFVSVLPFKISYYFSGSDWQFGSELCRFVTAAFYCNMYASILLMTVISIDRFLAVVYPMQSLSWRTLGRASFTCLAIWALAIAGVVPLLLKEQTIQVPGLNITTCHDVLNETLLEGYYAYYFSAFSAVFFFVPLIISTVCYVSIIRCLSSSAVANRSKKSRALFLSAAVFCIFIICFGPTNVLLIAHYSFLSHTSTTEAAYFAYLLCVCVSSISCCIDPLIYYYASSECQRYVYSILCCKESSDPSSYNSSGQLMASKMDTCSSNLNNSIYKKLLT
Procedure, shortened: (§4)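 Adherent cells grown in 96-well plates to confluence (~48 h), loaded with Fluo-4/AM; antagonist added, then PAR1 agonist TFLLRN-NH2 at 5 μM. Concentration–response curves from N = 3 on a single plate, fitted by four-variable nonlinear regression to give IC50; errors as SEM.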

Homo sapiens = species on record: Homo sapiens; test: (§5) Antagonist activity at PAR1/PAR2 in human EAhy926 cells assessed as inhibition of SFLLRN-NH2-induced intracellular calcium mobilization preincubated for 15 mins followed by SFLLRN-NH2 addition by Fluo-4-AM dye based fluorescence assay; format: cell-based
Procedure, shortened: (§6)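 Cells cultured to confluence over ~48 h in 96-well plates, Fluo-4/AM loaded; antagonist added, then PAR1/2 agonist SFLLRN-NH2 at 3.16 μM. Curves from triplicate wells on a single plate fitted by four-variable nonlinear regression for IC50; SEM reported.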

[3] = molecular target: T2, Proteinase-activated receptor 2 (Homo sapiens, UniProt P55085); test: as §1; format: functional, cell-based; procedure, shortened: as §2
T2 sequence (P55085 whole entry): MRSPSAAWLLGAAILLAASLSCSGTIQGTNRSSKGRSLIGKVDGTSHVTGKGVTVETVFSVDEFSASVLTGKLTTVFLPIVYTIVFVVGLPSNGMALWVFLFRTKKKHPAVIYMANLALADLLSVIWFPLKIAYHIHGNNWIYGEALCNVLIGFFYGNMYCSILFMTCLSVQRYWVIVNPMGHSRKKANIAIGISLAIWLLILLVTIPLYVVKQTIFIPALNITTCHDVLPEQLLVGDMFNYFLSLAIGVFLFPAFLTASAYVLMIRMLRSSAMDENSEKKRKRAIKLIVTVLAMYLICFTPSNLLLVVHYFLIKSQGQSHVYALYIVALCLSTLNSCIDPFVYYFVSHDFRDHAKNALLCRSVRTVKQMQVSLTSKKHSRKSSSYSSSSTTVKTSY

[4] = molecular target: T3, Proteinase-activated receptor 1 (Homo sapiens, UniProt P25116); test: as §3; format: functional, cell-based; procedure, shortened: as §4
T3 sequence (P25116 whole entry): T1 sequence (whole entry)

[5] = as §5; format: cell-based; conditions: EA.hy 926; procedure, shortened: as §6
[6] = molecular target: T2, Proteinase-activated receptor 2; test: (§7) Antagonist activity at PAR2 in human MDA-MB-231 cells assessed as inhibition of SLIGKV-NH2-induced intracellular calcium mobilization preincubated for 15 mins followed by SLIGKV-NH2 addition by Fluo-4-AM dye based fluorescence assay; format: functional, cell-based; procedure, shortened: as §2
[7] = molecular target: Proteinase-activated receptor 2 (Homo sapiens) (UniProt P55085); test: (§8) Antagonist activity at PAR2 in human EAhy926 cells assessed as inhibition of trypsin-induced intracellular calcium mobilization preincubated for 15 mins followed by trypsin addition by Fluo-4-AM dye based fluorescence assay; format: functional, cell-based
Procedure, shortened: (§9)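 Fluo-4/AM-loaded confluent cells; antagonist added before 5 nM trypsin as PAR2-activating protease; calcium mobilization concentration–response fitted for IC50.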

[8] = molecular target: Proteinase-activated receptor 2 (Homo sapiens) (UniProt P55085); test: as §7; format: functional, cell-based; procedure, shortened: as §2
[9] = molecular target: T3, Proteinase-activated receptor 1; test: (§10) Antagonist activity at PAR1 in human MDA-MB-231 cells assessed as inhibition of TFLLRN-NH2-induced intracellular calcium mobilization preincubated for 15 mins followed by TFLLRN-NH2 addition by Fluo-4-AM dye based fluorescence assay; format: functional, cell-based; procedure, shortened: as §4
[10] = molecular target: T3, Proteinase-activated receptor 1; test: (§11) Antagonist activity at PAR1 in human EAhy926 cells assessed as inhibition of thrombin-induced intracellular calcium mobilization preincubated for 15 mins followed by thrombin addition by Fluo-4-AM dye based fluorescence assay; format: functional, cell-based
Procedure, shortened: (§12)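 Fluo-4/AM-loaded confluent EA.hy926 monolayers; antagonist added before 1 nM thrombin as activating protease; calcium mobilization curves fitted for IC50.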

[11] = (§13) Antagonist activity at PAR1/PAR2 in human MDA-MB-231 cells assessed as inhibition of SFLLRN-NH2-induced intracellular calcium mobilization preincubated for 15 mins followed by SFLLRN-NH2 addition by Fluo-4-AM dye based fluorescence assay; format: cell-based; procedure, shortened: as §6
[12] = Half life in mouse plasma at 10 uM by LC-MS/MS analysis; format: ADME, cell-free
[13] = molecular target: T2, Proteinase-activated receptor 2; test: as §8; format: functional, cell-based; procedure, shortened: as §9
[14] = molecular target: T1, Proteinase-activated receptor 1 (Homo sapiens); test: as §11; format: functional, cell-based; procedure, shortened: as §12
[15] = molecular target: T1, Proteinase-activated receptor 1 (Homo sapiens); test: as §10; format: functional, cell-based; procedure, shortened: as §4
MDA-MB-231 = test: as §13; format: cell-based; procedure, shortened: as §6

Compound	inhibition [1]	inhibition (Homo sapiens)	IC50 [3] [nM]	IC50 [4] [nM]	IC50 [5] [nM]	also measured
CC1(C)CN(C(=O)[C@H]2CC[C@H](C(=O)NCCOCCOCCOCCOCCOCCOCCn3cc(CCC(=O)NCC[C@H](NC(=O)[C@H](Cc4ccc(F)c(F)c4)NC(=O)Nc4ccc5c(CN6CCCC6)nn(Cc6c(Cl)cccc6Cl)c5c4)C(=O)NCc4ccccc4)nn3)CC2)CCN1C(=O)c1cn2nc(-c3ccc(F)cc3)cc(-c3ccc(F)cc3)c2n1	Active	Active				inhibition [2]: Active
CC(C)c1cc(-c2ccc(F)cc2)nn2cc(C(=O)N3CCN(C(=O)CCC(=O)NCCOCCOCCOCCOCCOCCOCCOCCOCCOCCOCCn4cc(CCC(=O)NCC[C@H](NC(=O)[C@H](Cc5ccc(F)c(F)c5)NC(=O)Nc5ccc6c(CN7CCCC7)nn(Cc7c(Cl)cccc7Cl)c6c5)C(=O)NCc5ccccc5)nn4)CC3(C)C)nc12			> 50000	40	> 50000	
CC(C)c1cc(-c2ccc(F)cc2)nn2cc(C(=O)N3CCN(C(=O)CCC(=O)NCCOCCOCCOCCOCCOCCOCCOCCOCCn4cc(CCC(=O)NCC[C@H](NC(=O)[C@H](Cc5ccc(F)c(F)c5)NC(=O)Nc5ccc6c(CN7CCCC7)nn(Cc7c(Cl)cccc7Cl)c6c5)C(=O)NCc5ccccc5)nn4)CC3(C)C)nc12			> 50000	130	3000	
CC1(C)CN(C(=O)[C@H]2CC[C@H](C(=O)NCCOCCOCCOCCOCCOCCOCCOCCOCCn3cc(CCC(=O)NCC[C@H](NC(=O)[C@H](Cc4ccc(F)c(F)c4)NC(=O)Nc4ccc5c(CN6CCCC6)nn(Cc6c(Cl)cccc6Cl)c5c4)C(=O)NCc4ccccc4)nn3)CC2)CCN1C(=O)c1cn2nc(-c3ccc(F)cc3)cc(-c3ccc(F)cc3)c2n1	Active	Active				inhibition [2]: Active
COCc1cn(CCOCCOCCOCCOCCOCCOCCOCCOCCOCCOCCNC(=O)CCC(=O)N2CCN(C(=O)c3cn4nc(-c5ccc(F)cc5)cc(C(C)C)c4n3)C(C)(C)C2)nn1		inactive	7000			IC50 [6]: 860 nM; inhibition [7]: inactive
CC(C)c1cc(-c2ccc(F)cc2)nn2cc(C(=O)N3CCN(C(=O)CCC(=O)NCCCCCC(=O)NCCOCCOCCOCCOCCOCCOCCOCCOCCOCCOCCOCCOCCOCCOCCOCCOCCOCCOCCOCCOCCOCCOCCOCCN=[N+]=[N-])CC3(C)C)nc12	inactive					inhibition [8]: inactive
CC(C)c1cc(-c2ccc(F)cc2)nn2cc(C(=O)N3CCN(C(=O)CCC(=O)NCCOCCOCCOCCOCCOCCOCCOCCOCCOCCOCCOCCOCCOCCOCCOCCOCCOCCOCCOCCOCCOCCOCCOCCn4cc(CCC(=O)NCC[C@H](NC(=O)[C@H](Cc5ccc(F)c(F)c5)NC(=O)Nc5ccc6c(CN7CCCC7)nn(Cc7c(Cl)cccc7Cl)c6c5)C(=O)NCc5ccccc5)nn4)CC3(C)C)nc12			3300	180	150	IC50 [9]: 140 nM; IC50 [6]: 3500 nM; IC50 [10]: 360 nM; IC50 [11]: 3300 nM; inhibition [7]: inactive; half-life at 10 µM [12]: 5.6 h
CC(C)c1cc(-c2ccc(F)cc2)nn2cc(C(=O)N3CCN(C(=O)CCC(=O)NCCOCCOCCOCCOCCOCCOCCn4cc(CCC(=O)NCC[C@H](NC(=O)[C@H](Cc5ccc(F)c(F)c5)NC(=O)Nc5ccc6c(CN7CCCC7)nn(Cc7c(Cl)cccc7Cl)c6c5)C(=O)NCc5ccccc5)nn4)CC3(C)C)nc12			> 50000	30	3000	
CC(C)c1cc(-c2ccc(F)cc2)nn2cc(C(=O)N3CCN(C(=O)CCC(=O)O)CC3(C)C)nc12			100			IC50 [6]: 480 nM; IC50 [13]: 2 nM
NCCOCCOCCOCCOCCOCCOCCOCCOCCn1cc(CCC(=O)NCC[C@H](NC(=O)[C@H](Cc2ccc(F)c(F)c2)NC(=O)Nc2ccc3c(CN4CCCC4)nn(Cc4c(Cl)cccc4Cl)c3c2)C(=O)NCc2ccccc2)nn1				97	74	IC50 [9]: 10 nM; inhibition [14]: Active
CC(C)c1cc(-c2ccc(F)cc2)nn2cc(C(=O)N3CCN(C(=O)CCC(=O)NCCCCC(=O)NCCOCCOCCOCCOCCOCCOCCOCCOCCOCCOCCOCCOCCOCCOCCOCCOCCOCCOCCOCCOCCOCCOCCOCCn4cc(CCC(=O)NCC[C@H](NC(=O)[C@H](Cc5ccc(F)c(F)c5)NC(=O)Nc5ccc6c(CN7CCCC7)nn(Cc7c(Cl)cccc7Cl)c6c5)C(=O)NCc5ccccc5)nn4)CC3(C)C)nc12	inactive	inactive				inhibition [15]: inactive; inhibition [8]: inactive; inhibition (MDA-MB-231): inactive; inhibition [2]: inactive
NCC[C@H](NC(=O)[C@H](Cc1ccc(F)c(F)c1)NC(=O)Nc1ccc2c(CN3CCCC3)nn(Cc3c(Cl)cccc3Cl)c2c1)C(=O)NCc1ccccc1 [RWJ-58259]						IC50 [9]: 5 nM
CC1(C)CN(C(=O)[C@H]2CC[C@H](C(=O)O)CC2)CCN1C(=O)c1cn2nc(-c3ccc(F)cc3)cc(-c3ccc(F)cc3)c2n1	Active					inhibition [8]: Active
CC1(C)CN(C(=O)[C@H]2CC[C@H](C(=O)NCCOCCOCCOCCOCCOCCOCCOCCOCCOCCOCCn3cc(CCC(=O)NCC[C@H](NC(=O)[C@H](Cc4ccc(F)c(F)c4)NC(=O)Nc4ccc5c(CN6CCCC6)nn(Cc6c(Cl)cccc6Cl)c5c4)C(=O)NCc4ccccc4)nn3)CC2)CCN1C(=O)c1cn2nc(-c3ccc(F)cc3)cc(-c3ccc(F)cc3)c2n1	Active	Active				inhibition [2]: Active
